TNF death inh = TNF-alpha cell death inhibition in Jurkat FADD-/- cells | Jurkat FADD-/- TNF necroptosis rescue, ATP luminescence, 24 h; 0 = TNF only, 100 = no-TNF cells | activation (protection from cell death), % at 10 µM | 220,000 compounds, 0.068% hits | AID 463075;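 active = activation, meaning protection from cell death, of at least 50% relative to plate controls; inactive = activation below 50%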;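 also: necroptosis triggered by 40 ng/mL TNF-alpha added together with compound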
PfM18AAP inh = PfM18AAP enzyme inhibition. 290,000 compounds, 1.2% hits. AID 1822. recombinant PfM18AAP, H-Glu-NHMec fluorogenic cleavage. inhibition, % at 7.35 µM;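 active = inhibition above the campaign mean inhibition over all tested compounds plus 3 SD, cut at about 28% in these data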
L929 necroptosis = blocks zVAD induced death of L929 cells | L929 zVAD necroptosis rescue, ATP luminescence, 24 h; with zVAD 60 µM | 220,000 compounds, 0.38% hits | AID 1377 | viability rescue, % at 10 µM;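 active = activation, scaled between plate controls, above about 75%, limit read from the data; inactive = activation under that limit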
p97 ATPase inh = blocks human p97 ATPase activity. P55072. recombinant p97 ATPase, Kinase-Glo ATP luminescence, 3 h. inhibition, % at 8 µM. 220,000 compounds, 0.42% hits. AID 1481; in the data active = inhibition above about 15%
Wee1 degr inh = inhibitors of human Wee1 degradation. reporter increase, % at 5 µM. 220,000 compounds, 1.2% hits. P30291. HeLa Luc-Wee1K328M stability, luciferase luminescence; 100% = proteasome inhibitor MG132 effect;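 active = activation above the mean of all tested compounds plus 3 SD, set per screening run, cut at about 8.8% in these data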;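 also: cells exposed to compound for 20 h before luminescence read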
RBBP9 inhibitor = blocks human serine hydrolase RBBP9 | O75884 | recombinant RBBP9, FP-Rh probe fluorescence polarization | inhibition, % at 7.94 µM | 220,000 compounds, 0.2% hits | AID 1515;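 active = inhibition above the campaign mean of all tested compounds plus 3 SD, cut at about 14% in these data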
Target sequence (O75884 whole entry, looked up): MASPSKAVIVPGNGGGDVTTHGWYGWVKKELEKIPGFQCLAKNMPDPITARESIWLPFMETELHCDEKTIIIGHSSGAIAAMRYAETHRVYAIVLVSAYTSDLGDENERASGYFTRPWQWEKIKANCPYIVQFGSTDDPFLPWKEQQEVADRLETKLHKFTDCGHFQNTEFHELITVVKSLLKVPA
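Test system: recombinant human RBBP9; Timing: 30 min then 45 min, 25 °C; Detection: fluorescence polarization; Control set: RBBP9 with DMSO as uninhibited control, no-protein wells as full inhibition; Compound dosing: one concentration, 7.94 µM nominal, 0.794% DMSO; Probe or stimulus: FP-Rh activity-based probe, 375 nM before mixing.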
p97 confirm = confirmation of human p97 ATPase inhibitors. shares compounds with p97 ATPase inh. recombinant p97 ATPase, Kinase-Glo ATP luminescence. inhibition, % at 8 µM. 760 compounds, 44% hits. AID 1517;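 active = percent inhibition of p97 ATPase above a set limit, the primary screen's mean plus 3 SD, cut at about 15% in these data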
Hits are given with their value; 0 = inactive; - = no result shown; ! = not active in a repeat. A selection: hits, their analogues and other compounds. The true share with any hit is near 2.7%.

SMILES	TNF death inh	PfM18AAP inh	L929 necroptosis	p97 ATPase inh	Wee1 degr inh	RBBP9 inhibitor	p97 confirm
CCOc1ccccc1/C=C/c1onc(C)c1S(=O)(=O)N1CCC(C(=O)N2CCCCCC2)CC1	-	0	-	-	-	-	-
Fc1ccc(-c2nc3c(-c4ccccc4)cnn3cc2CCN2CCOCC2)cc1	0	0	0	0	0	0	-
CCOc1cccc(C(=O)NNC(=O)C2C3C=CC(C3)C2C(=O)O)c1 (centres undefined)	-	0	-	-	-	-	-
CS(=O)(=O)c1sc(C#N)c2c1C(=O)CC(c1ccccc1)C2 (centres undefined)	0	0	0	25.2	0	0	21.6
NC(=O)Cn1c(=O)n(CCC(=O)NCCSCc2ccccc2)c(=O)c2ccccc21	0	0	0	0	0	0	-
CC1=NN(c2ccccc2)C(=O)C1	0	0	0	20.5	0	0	0
CCN(CC)C(=O)CSc1nc2cc3c(cc2c(=O)n1CCCCCC(=O)NCc1ccc(OC)cc1)OCO3	0	0	0	0	0	0	-
Cc1ccc(CN2CCN(Cc3ccc4cc(F)ccc4n3)CC2CCO)o1 (centres undefined)	0	0	0	0	0	0	-
Cc1cccc(C)c1NC(=O)CSCc1cccc(CSCC(=O)Nc2c(C)cccc2C)n1	0	0	0	16	0	0	0
O=C(NCCc1nnc2ccc(NCCCN3CCOCC3)nn12)c1ccccc1	-	0	-	-	-	-	-
Cc1[nH][nH]c(=O)c1C(c1c(C)[nH][nH]c1=O)c1cn(Cc2ccc(Cl)c(Cl)c2)c2ccccc12	0	0	0	42	0	0	0
C#CCOCCOCCOCCNc1nc(N2CCN(C(=O)[C@H](Cc3cc4ccccc4[nH]3)n3cc([C@@H](N)CC(C)C)nn3)CC2)nc(N2CCN(C(=O)[C@H](Cc3cc4ccccc4[nH]3)n3cc([C@@H](N)CC(C)C)nn3)CC2)n1	0	0	0	27.5	0	0	26.7
Fc1ccccc1/C=N/n1cnnc1	0	0	0	0	0	0	-
CCOC(=O)c1sc(NC(=O)c2c(C)nn(Cc3ccccc3)c2C)cc1C	0	0	0	20.2	0	0	0
CCCCc1c(C)[nH]c(=S)[nH]c1=O	0	0	0	0	0	0	-
O=S(=O)(Nc1c(S(=O)(=O)c2ccccc2)c2nc3ccccc3nc2n1C1CCCCC1)c1ccccc1	0	0	0	20	0	0	0
Clc1c(Cl)c(Cl)c2n[nH]nc2c1Cl	0	0	0	19	0	0	15
C#CCOCCOCCOCCNc1nc(N2CCN(C(=O)[C@H](Cc3cc4ccccc4[nH]3)n3cc([C@@H](N)C(C)CC)nn3)CC2)nc(N2CCN(C(=O)[C@H](Cc3cc4ccccc4[nH]3)n3cc([C@@H](N)Cc4ccc(O)cc4)nn3)CC2)n1 (some centres undefined)	0	0	0	17.4	0	0	26.2
Cc1ccc(C)c(NC(=O)c2cnc3n(c2=O)CCS3)c1	0	0	0	29	0	0	20
O=C(CSc1nnc(-c2cccc(F)c2)o1)N1CCCC1	-	0	-	-	-	-	-
Cc1cccc(N=C2NC(=O)/C(=C/C=C/c3ccco3)S2)c1C	0	0	0	20.9	0	0	0
CCS(=O)(=O)Nc1c(C(=O)O)[nH]c2ccccc12	0	0	0	20	0	0	0
O=C(c1ccc2c(c1)OCCO2)N1CCCC(CNS(=O)(=O)c2cccs2)C1 (centres undefined)	0	0	0	0	0	0	-
COc1ccccc1Nc1nc(NCc2ccco2)nc(N)c1[N+](=O)[O-]	0	0	0	15.6	0	0	20.7
COCCCNC(=O)c1cccn2c(=O)c3cc4ccccc4cc3nc12	0	0	0	15	0	0	0
SMILES	TNF death inh	PfM18AAP inh	L929 necroptosis	p97 ATPase inh	Wee1 degr inh	RBBP9 inhibitor	p97 confirm
Nc1cccc2c1C(=O)N(CC(=O)NC13CC4CC(CC(C4)C1)C3)C2=O	0	0	0	0	0	0	-
C=CCn1c(SCC(=O)NCc2ccco2)nc2ccccc2c1=O	0	0	0	15.3	0	0	0
COc1ccc(/C=N/Nc2nnc(C)n2N)cc1OC	0	0	0	0	0	0	-
CC1=NN(Cc2ccccc2)C(=O)C1	0	0	0	21.2	0	0	0
O=C(CCl)Nc1cn(-c2ccccc2)nc1-c1ccc(F)cc1	0	0	0	17	0	0	26
O=S(=O)(CCSc1nc2ccccc2s1)c1nc2ccccc2s1	0	0	0	23	0	0	17
COC(=O)c1ccccc1NC(=O)c1sc(N)nc1C	0	0	0	15	0	0	0
O=Cc1cn(-c2ccccc2)nc1-c1ccccc1	-	0	-	-	-	-	-
c1ccc(CN2CCN(c3ncnc4c3[nH]c3ccccc34)CC2)cc1	0	0	0	14.9	0	0	0
O=[N+]([O-])c1cc(S(=O)(=O)C(F)(F)F)ccc1Sc1nc2ccccc2[nH]1	0	0	0	20	0	0	29
c1ccc(Nc2nc(NCc3ccco3)c3ccccc3n2)cc1	0	0	0	22	0	0	28
Cc1nccn1CCCNC(=O)CC1C(=O)NCCN1Cc1ccc(F)cc1Cl (centres undefined)	-	0	-	-	-	-	-
Nc1nonc1-n1nnc(C(=O)N/N=C/c2ccccc2Cl)c1COc1ccc(F)cc1	0	0	0	0	0	0	-
C#CCOCCOCCOCCNc1nc(N2CCN(C(=O)[C@H](Cc3ccc(O)cc3)n3cc([C@@H](N)C(C)CC)nn3)CC2)nc(N2CCN(C(=O)[C@H](Cc3cc4ccccc4[nH]3)n3cc([C@@H](N)CC(C)C)nn3)CC2)n1 (some centres undefined)	0	0	0	22.0	0	0	0
O=[N+]([O-])c1ccc2c(c1)c(-c1ccccc1)nc1nncn12	0	0	0	34.2	0	0	0
CN(C)S(=O)(=O)c1cccc(NC(=O)COc2ccc(C(=O)c3ccccc3)cc2)c1	-	0	-	-	-	-	-
CCCN(CC(=O)Nc1ccccc1C)C(=O)Cc1coc2cc(C)ccc12	-	0	-	-	-	-	-
Cc1ccc(C2(C(=O)N3CCC(n4nc(-c5ccccc5)oc4=O)CC3)CC2)cc1	-	0	-	-	-	-	-
COc1ccccc1CC(=O)Nc1ncc(C)s1	-	0	-	-	-	-	-
O=C(CCn1c(=O)oc2ccc(Cl)cc21)N1CCN(Cc2ccccc2)CC1	-	0	-	-	-	-	-
COc1ccc(-c2nc3c4ccccc4ccn3c2C=O)cc1	0	0	0	15	0	0	0
CCCCC(=Nc1ccc(N)cc1)C1=C(O)C(C(=O)OC)C(C)(C)CC1=O (centres undefined)	0	0	0	18	0	0	0
O=C(NCCCN1CCOCC1)c1ccc2nc(Cc3ccccc3F)oc2c1	-	0	-	-	-	-	-
O=C(Nc1ccc(F)cc1)Nc1ccccc1C(=O)NCCN1CCNC1=O	0	0	0	0	0	0	-
O=C1CC(=O)N(c2cccc(F)c2)N1	0	0	0	22	0	0	0
Cc1ccc(C(=O)NCCCN2CCOCC2)c(C)c1	-	0	-	-	-	-	-
CC1(C)CC(CCC(=O)NC(=S)Nc2ccccc2Cl)C(=O)O1 (centres undefined)	0	0	0	0	0	0	-
Cc1ccc(-c2nc(Nc3ccc(N4CCOCC4)cc3)c3ccccc3n2)cc1	0	0	0	15.1	0	0	0
CCN(CC)c1cc(C)c2cc(NC(=O)CNC(C)=O)ccc2n1	0	0	0	25	0	0	0
COc1ccc(C(=O)NCc2nnc(SCC(=O)N3CCc4ccccc43)n2Cc2ccccc2)cc1	0	0	0	0	0	0	-

Screening data deposited in PubChem BioAssay by several laboratories.
